Laboratory results from ChEMBL document CHEMBL1138913, “Synthesis, structure analysis, and antitumor activity of 3,6-disubstituted-1,4-dihydro-1,2,4,5-tetrazine derivatives” (2006).

Experiments:
Assay type in all cases: functional
A549 [1] = experiment: Antiproliferative activity against human A549 cell line at 100 umol/L by SRB method
Method in brief: (§1)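 Growth inhibition of A-549 and BEL-7402 cells was measured in vitro by sulforhodamine B (SRB) staining. Compounds were tested across five tenfold concentrations from 10^-4 to 10^-8 mol/L, and each value is reported as the percent inhibition ratio of cell growth at that concentration.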

A549 [2] = experiment: Antiproliferative activity against human A549 cell line at 10 umol/L by SRB method; method in brief: as §1
A549 [3] = experiment: Antiproliferative activity against human A549 cell line at 1 umol/L by SRB method; method in brief: as §1
A549 [4] = experiment: Antiproliferative activity against human A549 cell line at 0.1 umol/L by SRB method; method in brief: as §1
A549 [5] = experiment: Antiproliferative activity against human A549 cell line at 0.01 umol/L by SRB method; method in brief: as §1
P388 [6] = experiment: Antiproliferative activity against mouse P388 cell line at 100 umol/L by MTT method
Method in brief: (§2)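 P-388 and HL-60 cells were tested in vitro by MTT assay over five tenfold concentrations from 10^-4 to 10^-8 mol/L. Each value is the percent inhibition ratio of cancer cell growth at that concentration.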

P388 [7] = experiment: Antiproliferative activity against mouse P388 cell line at 10 umol/L by MTT method; method in brief: as §2
P388 [8] = experiment: Antiproliferative activity against mouse P388 cell line at 1 umol/L by MTT method; method in brief: as §2
P388 [9] = experiment: Antiproliferative activity against mouse P388 cell line at 0.1 umol/L by MTT method; method in brief: as §2
P388 [10] = experiment: Antiproliferative activity against mouse P388 cell line at 0.01 umol/L by MTT method; method in brief: as §2
HL-60 [11] = experiment: Antiproliferative activity against human HL60 cell line at 10 umol/L by MTT method; method in brief: as §2
HL-60 [12] = experiment: Antiproliferative activity against human HL60 cell line at 1 umol/L by MTT method; method in brief: as §2
HL-60 [13] = experiment: Antiproliferative activity against human HL60 cell line at 0.1 umol/L by MTT method; method in brief: as §2
HL-60 [14] = experiment: Antiproliferative activity against human HL60 cell line at 0.01 umol/L by MTT method; method in brief: as §2
Bel-7402 [15] = experiment: Antiproliferative activity against human BEL-7402 cell line at 100 umol/L by SRB method; method in brief: as §1
Bel-7402 [16] = experiment: Antiproliferative activity against human BEL-7402 cell line at 10 umol/L by SRB method; method in brief: as §1
Bel-7402 [17] = experiment: Antiproliferative activity against human BEL-7402 cell line at 1 umol/L by SRB method; method in brief: as §1
Bel-7402 [18] = experiment: Antiproliferative activity against human BEL-7402 cell line at 0.1 umol/L by SRB method; method in brief: as §1
Bel-7402 [19] = experiment: Antiproliferative activity against human BEL-7402 cell line at 0.01 umol/L by SRB method; method in brief: as §1
HL-60 [20] = experiment: Antiproliferative activity against human HL60 cell line at 100 umol/L by MTT method; method in brief: as §2

Row | SMILES | Activity (A549 [1]) [%] | Activity (A549 [2]) [%] | Activity (A549 [3]) [%] | Activity (A549 [4]) [%] | Activity (A549 [5]) [%] | Activity (P388 [6]) [%] | Activity (P388 [7]) [%] | Activity (P388 [8]) [%] | Activity (P388 [9]) [%] | Activity (P388 [10]) [%] | Activity (HL-60 [11]) [%] | Activity (HL-60 [12]) [%] | Activity (HL-60 [13]) [%] | Activity (HL-60 [14]) [%] | Activity (Bel-7402 [15]) [%] | Activity (Bel-7402 [16]) [%] | Activity (Bel-7402 [17]) [%] | Activity (Bel-7402 [18]) [%] | Activity (Bel-7402 [19]) [%] | Activity (HL-60 [20]) [%]
1 | Oc1ccc(Cl)cc1-c1nnc(-c2cc(Cl)ccc2O)nn1 | 7.6 | 62.3 | 16.4 | 0 | 0 | 92.5 | 90.7 | 91.2 | 88 | 82.8 | – | – | – | – | – | – | – | – | – | –
2 | Cc1cccnc1C1=NN=C(c2ncccc2C)NN1 | 2.6 | 3.6 | 0 | 0 | 0 | 0 | 0 | 0 | 0 | 0 | 13.6 | 2.9 | 2.6 | 17.2 | 94.9 | 8.3 | 0 | 0 | 0 | 96.3
3 | c1ccc(-c2nnc(-c3ccccc3)nn2)cc1 | 60.4 | 9.5 | 20.3 | 27.1 | 29.7 | 15.5 | 0 | 0 | 0 | 0 | 16.4 | 13.9 | 13.9 | 0 | 41.7 | 7.4 | 0 | 0 | 0 | 35.1
4 | Oc1ccc(Cl)cc1C1=NN=C(c2cc(Cl)ccc2O)NN1 | 65.3 | 80.3 | 0 | 0 | 0 | 89 | 0 | 0 | 0 | 0 | – | – | – | – | – | – | – | – | – | –
5 | Clc1ccc(Cc2nnc(Cc3ccc(Cl)cc3)nn2)cc1 | 58.4 | 29.1 | 9.3 | 8.9 | 0 | 65.8 | 57.1 | 13.1 | 1.1 | 8.7 | 22.3 | 13.5 | 21.1 | 7.6 | 61.2 | 0 | 0 | 0 | 6 | 85.4
6 | Cc1cccnc1-c1nnc(-c2ncccc2C)nn1 | 93.5 | 9.8 | 0 | 0 | 0 | 34.9 | 0 | 0 | 0 | 0 | 96.6 | 7 | 9.1 | 4.2 | 93 | 23.8 | 0 | 0 | 2.8 | 94.3
7 | FC(F)(F)c1ccc(C2=NN=C(c3ccc(C(F)(F)F)cc3)NN2)cc1 | 70.3 | 22 | 0 | 0 | 0 | 47.7 | 36.9 | 15.2 | 13.8 | 9.1 | – | – | – | – | – | – | – | – | – | –
8 | Clc1ccccc1-c1nnc(-c2ccccc2Cl)nn1 [CLOFENTEZINE] | 8.2 | 2.8 | 5.6 | 14.6 | 12.6 | 0 | 0 | 0 | 0 | 0 | – | – | – | – | – | – | – | – | – | –
9 | Clc1ccc(C2=NN=C(c3ccc(Cl)cc3)NN2)cc1 | 73.4 | 2 | 4.7 | 0 | 7.1 | 65.9 | 51 | 36 | 19.4 | 4.9 | – | – | – | – | – | – | – | – | – | –
10 | c1ccc(C2=NNC(c3ccccc3)=NN2)cc1 | 55.8 | 67.2 | 5.4 | 10.2 | 0 | 87.6 | 69 | 0 | 0 | 0 | 16.1 | 2.9 | 2.6 | 17.2 | 54 | 14.3 | 0 | 0 | 0 | 82.1
11 | FC(F)(F)c1ccc(-c2nnc(-c3ccc(C(F)(F)F)cc3)nn2)cc1 | 51.5 | 44.4 | 33 | 19.5 | 9.7 | 40.2 | 2.5 | 0 | 0 | 0 | 7 | 5.8 | 1.4 | 0 | 21.3 | 12.6 | 0 | 0 | 0 | 43.7
12 | Clc1ccc(-c2nnc(-c3ccc(Cl)cc3)nn2)cc1 | 52.3 | 35.1 | 29 | 19.4 | 16.1 | 0 | 0 | 0 | 0 | 0 | 12.2 | 0 | 4 | 0 | 27.4 | 0.1 | 0 | 0 | 3.4 | 66.7
13 | Clc1ccc(CC2=NNC(Cc3ccc(Cl)cc3)=NN2)cc1 | 64.5 | 17.8 | 3 | 10.1 | 7.8 | 48.8 | 15.5 | 4.4 | 2.9 | 0 | – | – | – | – | – | – | – | – | – | –
